Experimental data reported in ChEMBL document CHEMBL4251705, “Y08060: A Selective BET Inhibitor for Treatment of Prostate Cancer” (ACS Med Chem Lett, 2018).
pIC50, pKd: −log10 of the molar value. Calls of active or inactive are those of the source. No cut-off for these calls is given here.

What was measured:
[1] = molecular target: T1, Bromodomain-containing protein 4 (Homo sapiens, UniProt O60885); test: Inhibition of human His6-tagged BRD4 BD1 (N44 to E168 residues) expressed in Escherichia coli BL21 (DE3) cells using H-SGRGK(Ac)GGK(Ac)GLGK(Ac)GGAK(Ac)RHRK-Biotin-OH as substrate after 2.5 hrs by AlphaScreen assay; conditions: for pIC50: read-out: IC50
[2] = molecular target: T1, Bromodomain-containing protein 4
[3] = molecular target: T1, Bromodomain-containing protein 4; test: Inhibition of BRD4 BD1 in human LNCAP cells assessed as decrease in TMPRSS2 mRNA levels at 5 uM after 48 hrs by qRT-PCR method; type: cell-based
Summary of the method: (§1)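 LNCaP cells treated with vehicle or compound at 5 μM for 48 h. Full-length AR, PSA, KLK2, TMPRSS2 and c-MYC transcripts quantified by qRT-PCR. Mean ± SD (n = 3) from one of three independent experiments; significance by two-tailed Student's t test.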

[4] = Oral bioavailability in Sprague-Dawley rat at 10 mg/kg administered as single dose; type: ADME, organism-based; conditions: in vivo
Summary of the method: (§2)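 Compound formulated in 5% DMSO, 40% PEG400 and 55% saline. Values are the mean of three independent experiments.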

[5] = molecular target: T1, Bromodomain-containing protein 4; test: Inhibition of BRD4 BD1 in human LNCAP cells assessed as decrease in c-MYC mRNA levels at 5 uM after 48 hrs by qRT-PCR method; type: cell-based; summary of the method: as §1
LNCaP C4-2B [6] = test: Anticlonogenic activity against human C4-2B cells at 5 uM after 14 days by crystal violet staining based assay; type: functional
Rattus norvegicus [7] = test: Tmax in Sprague-Dawley rat at 10 mg/kg, po administered as single dose; type: ADME, organism-based; conditions: in vivo; summary of the method: as §2
LNCaP C4-2B [8] = test: Antiproliferative activity against human C4-2B cells after 96 hrs by Cell-Titer glo reagent based luminescence assay; type: functional
Summary of the method: (§3)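 Cell viability read by CellTiter-Glo luminescence; IC50 derived from the viability data.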

Rattus norvegicus [9] = test: Cmax in Sprague-Dawley rat at 10 mg/kg, po administered as single dose; type: ADME, organism-based; parameters: dose 10 mg/kg, route oral; conditions: in vivo; summary of the method: as §2
[10] = molecular target: T1, Bromodomain-containing protein 4; test: Inhibition of BRD4 BD1 in human LNCAP cells assessed as decrease in full length androgen receptor mRNA levels at 5 uM after 48 hrs by qRT-PCR method; type: cell-based; summary of the method: as §1
Rattus norvegicus [11] = test: AUC (0 to infinity) in Sprague-Dawley rat at 2 mg/kg, iv; type: ADME, organism-based; parameters: dose 2 mg/kg, route intravenous, time infinity; conditions: in vivo; summary of the method: as §2
Rattus norvegicus [12] = test: AUC (0 to infinity) in Sprague-Dawley rat at 10 mg/kg, po administered as single dose; type: ADME, organism-based; parameters: dose 10 mg/kg, route oral, time infinity; conditions: in vivo; summary of the method: as §2
CWR22R [13] = test: Anticlonogenic activity against human 22Rv1 cells after 14 days by crystal violet staining based assay; type: functional, cell-based
[14] = molecular target: T1, Bromodomain-containing protein 4; test: Binding affinity to human His6-tagged BRD4 BD1 (N44 to E168 residues) expressed in Escherichia coli BL21 (DE3) cells by isothermal titration calorimetry method
[15] = molecular target: CREB-binding protein/Histone acetyltransferase p300 (Homo sapiens) (UniProt Q09472+Q92793); test: Inhibition of human His6-tagged CBP (R1081 to G1197 residues)/EP300 (A1040 to G1161 residues) expressed in Escherichia coli BL21 (DE3) cells by SYPRO Orange-dye based fluorescence thermal shift assay
CREB-binding protein/Histone acetyltransferase p300 (Homo sapiens), sequence (Q09472 whole entry, looked up, the tested form may be a part): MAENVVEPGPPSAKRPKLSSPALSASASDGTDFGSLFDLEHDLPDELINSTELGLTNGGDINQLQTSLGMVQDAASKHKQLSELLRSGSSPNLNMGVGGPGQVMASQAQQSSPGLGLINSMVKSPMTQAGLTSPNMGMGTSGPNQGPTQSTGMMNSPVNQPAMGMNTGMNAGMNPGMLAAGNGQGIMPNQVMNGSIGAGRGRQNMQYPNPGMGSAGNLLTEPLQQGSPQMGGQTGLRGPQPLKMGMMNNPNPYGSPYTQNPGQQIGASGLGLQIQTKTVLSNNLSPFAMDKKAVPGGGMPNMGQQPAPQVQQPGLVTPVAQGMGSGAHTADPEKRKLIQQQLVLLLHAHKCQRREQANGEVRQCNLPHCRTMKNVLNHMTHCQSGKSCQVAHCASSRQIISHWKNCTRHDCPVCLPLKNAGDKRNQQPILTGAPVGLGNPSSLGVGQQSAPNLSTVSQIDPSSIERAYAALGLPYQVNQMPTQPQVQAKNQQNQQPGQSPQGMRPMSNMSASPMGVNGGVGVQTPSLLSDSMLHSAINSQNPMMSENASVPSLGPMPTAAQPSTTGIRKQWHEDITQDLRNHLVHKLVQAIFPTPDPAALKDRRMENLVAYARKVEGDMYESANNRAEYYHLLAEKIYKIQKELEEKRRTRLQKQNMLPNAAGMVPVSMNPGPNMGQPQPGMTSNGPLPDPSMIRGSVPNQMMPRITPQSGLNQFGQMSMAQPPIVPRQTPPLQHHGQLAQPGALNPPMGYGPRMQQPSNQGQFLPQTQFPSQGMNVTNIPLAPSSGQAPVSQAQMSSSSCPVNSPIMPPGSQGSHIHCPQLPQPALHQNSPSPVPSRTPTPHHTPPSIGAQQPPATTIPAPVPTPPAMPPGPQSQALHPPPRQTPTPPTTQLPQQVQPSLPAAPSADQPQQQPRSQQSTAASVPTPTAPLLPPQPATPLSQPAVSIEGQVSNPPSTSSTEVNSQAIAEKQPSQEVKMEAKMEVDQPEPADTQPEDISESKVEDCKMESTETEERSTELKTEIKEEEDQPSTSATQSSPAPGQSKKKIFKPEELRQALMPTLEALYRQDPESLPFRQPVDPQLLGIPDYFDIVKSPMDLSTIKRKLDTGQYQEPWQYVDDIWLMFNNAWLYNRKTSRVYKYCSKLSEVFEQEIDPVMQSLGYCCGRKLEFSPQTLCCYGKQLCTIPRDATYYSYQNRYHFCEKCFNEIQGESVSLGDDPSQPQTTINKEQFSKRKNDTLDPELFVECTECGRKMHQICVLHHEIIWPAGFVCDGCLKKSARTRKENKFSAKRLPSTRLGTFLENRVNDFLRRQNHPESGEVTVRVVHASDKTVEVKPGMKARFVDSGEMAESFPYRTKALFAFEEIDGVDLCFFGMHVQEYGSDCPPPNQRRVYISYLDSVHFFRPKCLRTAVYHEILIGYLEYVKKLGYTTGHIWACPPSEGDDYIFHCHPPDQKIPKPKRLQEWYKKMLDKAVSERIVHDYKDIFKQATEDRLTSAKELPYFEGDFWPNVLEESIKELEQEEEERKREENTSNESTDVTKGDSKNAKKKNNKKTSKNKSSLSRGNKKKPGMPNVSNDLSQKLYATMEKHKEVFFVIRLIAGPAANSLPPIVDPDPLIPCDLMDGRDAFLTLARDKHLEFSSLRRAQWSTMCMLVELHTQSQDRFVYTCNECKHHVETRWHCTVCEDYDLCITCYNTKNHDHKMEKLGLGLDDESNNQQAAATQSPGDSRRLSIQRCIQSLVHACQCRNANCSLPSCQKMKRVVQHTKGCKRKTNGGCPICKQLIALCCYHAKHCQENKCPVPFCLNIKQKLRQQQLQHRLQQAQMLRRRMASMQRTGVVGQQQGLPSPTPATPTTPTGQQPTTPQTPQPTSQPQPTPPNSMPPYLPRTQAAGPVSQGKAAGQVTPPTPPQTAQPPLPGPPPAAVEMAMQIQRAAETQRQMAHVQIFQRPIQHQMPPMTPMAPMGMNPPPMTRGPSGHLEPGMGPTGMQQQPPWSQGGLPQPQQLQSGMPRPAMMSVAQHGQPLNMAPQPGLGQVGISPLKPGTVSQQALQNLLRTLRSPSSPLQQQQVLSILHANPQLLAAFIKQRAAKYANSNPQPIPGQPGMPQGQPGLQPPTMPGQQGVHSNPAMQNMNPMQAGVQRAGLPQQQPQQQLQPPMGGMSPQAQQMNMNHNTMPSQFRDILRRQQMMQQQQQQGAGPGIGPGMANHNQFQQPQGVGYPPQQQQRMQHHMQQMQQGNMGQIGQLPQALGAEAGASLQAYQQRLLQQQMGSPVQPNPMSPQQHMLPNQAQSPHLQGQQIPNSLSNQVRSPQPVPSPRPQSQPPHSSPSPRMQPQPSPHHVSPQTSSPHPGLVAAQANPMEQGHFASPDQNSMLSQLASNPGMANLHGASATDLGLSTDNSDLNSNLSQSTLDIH
CREB-binding protein/Histone acetyltransferase p300 (Homo sapiens), sequence (Q92793 whole entry, looked up, the tested form may be a part): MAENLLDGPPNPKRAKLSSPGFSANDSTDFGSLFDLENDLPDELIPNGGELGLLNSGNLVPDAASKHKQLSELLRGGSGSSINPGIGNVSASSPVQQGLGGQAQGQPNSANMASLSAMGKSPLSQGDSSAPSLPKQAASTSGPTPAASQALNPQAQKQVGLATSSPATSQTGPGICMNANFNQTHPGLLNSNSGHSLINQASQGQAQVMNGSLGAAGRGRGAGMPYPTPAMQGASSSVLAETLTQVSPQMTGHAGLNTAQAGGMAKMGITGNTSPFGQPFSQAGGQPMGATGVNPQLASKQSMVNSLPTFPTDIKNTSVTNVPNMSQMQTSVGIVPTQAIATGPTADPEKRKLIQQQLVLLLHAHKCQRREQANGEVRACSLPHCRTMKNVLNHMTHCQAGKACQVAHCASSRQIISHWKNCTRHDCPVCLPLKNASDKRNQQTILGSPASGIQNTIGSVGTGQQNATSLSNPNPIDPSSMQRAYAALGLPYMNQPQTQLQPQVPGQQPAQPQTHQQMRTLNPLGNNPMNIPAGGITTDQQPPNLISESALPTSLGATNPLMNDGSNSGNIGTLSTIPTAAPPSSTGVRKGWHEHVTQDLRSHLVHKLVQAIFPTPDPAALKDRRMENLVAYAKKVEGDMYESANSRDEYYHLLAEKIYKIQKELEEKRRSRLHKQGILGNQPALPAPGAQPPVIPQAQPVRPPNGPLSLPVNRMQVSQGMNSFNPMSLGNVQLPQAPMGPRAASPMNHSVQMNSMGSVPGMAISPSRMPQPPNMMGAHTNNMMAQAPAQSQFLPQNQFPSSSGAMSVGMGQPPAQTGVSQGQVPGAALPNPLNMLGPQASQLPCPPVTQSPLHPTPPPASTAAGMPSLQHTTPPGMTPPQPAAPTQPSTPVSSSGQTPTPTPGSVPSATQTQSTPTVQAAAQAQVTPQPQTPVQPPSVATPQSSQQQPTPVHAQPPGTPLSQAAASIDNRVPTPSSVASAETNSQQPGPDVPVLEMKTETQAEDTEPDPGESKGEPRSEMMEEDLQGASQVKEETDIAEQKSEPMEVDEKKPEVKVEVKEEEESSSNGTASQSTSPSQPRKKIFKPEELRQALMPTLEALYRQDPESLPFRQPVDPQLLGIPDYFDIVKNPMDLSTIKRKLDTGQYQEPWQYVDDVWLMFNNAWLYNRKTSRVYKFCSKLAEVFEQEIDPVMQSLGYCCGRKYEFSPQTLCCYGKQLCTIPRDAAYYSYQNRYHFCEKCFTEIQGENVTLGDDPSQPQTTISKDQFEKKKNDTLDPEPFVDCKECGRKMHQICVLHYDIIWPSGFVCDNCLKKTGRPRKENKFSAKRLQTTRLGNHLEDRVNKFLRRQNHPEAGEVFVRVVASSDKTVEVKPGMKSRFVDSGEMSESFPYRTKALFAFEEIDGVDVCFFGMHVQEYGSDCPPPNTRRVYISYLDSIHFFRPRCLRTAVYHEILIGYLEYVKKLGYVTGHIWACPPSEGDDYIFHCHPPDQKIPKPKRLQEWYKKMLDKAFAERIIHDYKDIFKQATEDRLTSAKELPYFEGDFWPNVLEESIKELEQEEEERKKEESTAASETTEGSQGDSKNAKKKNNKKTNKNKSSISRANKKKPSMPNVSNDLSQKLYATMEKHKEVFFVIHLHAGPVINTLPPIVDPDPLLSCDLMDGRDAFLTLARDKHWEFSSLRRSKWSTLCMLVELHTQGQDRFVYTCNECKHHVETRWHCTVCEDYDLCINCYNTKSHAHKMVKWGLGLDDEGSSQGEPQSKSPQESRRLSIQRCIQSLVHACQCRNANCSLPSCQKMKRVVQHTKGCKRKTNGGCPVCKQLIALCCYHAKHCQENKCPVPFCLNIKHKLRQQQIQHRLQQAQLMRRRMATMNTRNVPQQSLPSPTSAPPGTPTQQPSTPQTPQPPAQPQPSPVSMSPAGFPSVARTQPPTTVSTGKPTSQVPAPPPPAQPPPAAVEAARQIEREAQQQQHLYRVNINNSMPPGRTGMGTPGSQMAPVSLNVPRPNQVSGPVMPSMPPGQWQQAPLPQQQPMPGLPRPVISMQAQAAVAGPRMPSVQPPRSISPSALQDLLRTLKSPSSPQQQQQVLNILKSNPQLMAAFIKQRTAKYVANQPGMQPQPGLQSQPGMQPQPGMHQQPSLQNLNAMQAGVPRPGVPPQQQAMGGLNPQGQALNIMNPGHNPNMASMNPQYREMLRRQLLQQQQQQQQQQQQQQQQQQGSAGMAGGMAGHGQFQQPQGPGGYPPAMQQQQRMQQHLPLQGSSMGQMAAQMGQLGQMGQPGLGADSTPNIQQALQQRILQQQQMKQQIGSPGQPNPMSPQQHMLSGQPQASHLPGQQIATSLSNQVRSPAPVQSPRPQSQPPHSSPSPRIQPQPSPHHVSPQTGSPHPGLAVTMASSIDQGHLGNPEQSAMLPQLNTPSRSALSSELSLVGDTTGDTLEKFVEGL

DU-145 = test: Antiproliferative activity against human DU145 cells after 96 hrs by Cell-Titer glo reagent based luminescence assay; type: functional; conditions: DU-145, 96 h; summary of the method: as §3
Rattus norvegicus [16] = test: Cmax in Sprague-Dawley rat at 2 mg/kg, iv; type: ADME, organism-based; parameters: dose 2 mg/kg, route intravenous; conditions: in vivo; summary of the method: as §2
[17] = Mean residence time (0 to t) in Sprague-Dawley rat at 2 mg/kg, iv; type: ADME, organism-based; conditions: in vivo; summary of the method: as §2
[18] = AUC (0 to t) in Sprague-Dawley rat at 2 mg/kg, iv; type: ADME, organism-based; conditions: in vivo; summary of the method: as §2
[19] = molecular target: T1, Bromodomain-containing protein 4; test: Inhibition of BRD4 BD1 in human LNCAP cells assessed as decrease in PSA mRNA levels at 5 uM after 48 hrs by qRT-PCR method; type: cell-based; summary of the method: as §1
Rattus norvegicus [20] = test: Half life in Sprague-Dawley rat at 10 mg/kg, po administered as single dose; type: ADME, organism-based; conditions: in vivo; summary of the method: as §2
PC-3 = test: Antiproliferative activity against human PC3 cells after 96 hrs by Cell-Titer glo reagent based luminescence assay; type: functional; conditions: PC-3, 96 h; summary of the method: as §3
Rattus norvegicus [21] = test: Half life in Sprague-Dawley rat at 2 mg/kg, iv; type: ADME, organism-based; conditions: in vivo; summary of the method: as §2
CWR22R [22] = test: Anticlonogenic activity against human 22Rv1 cells at 5 uM after 14 days by crystal violet staining based assay; type: functional
Rattus norvegicus [23] = test: Tmax in Sprague-Dawley rat at 2 mg/kg, iv; type: ADME, organism-based; conditions: in vivo; summary of the method: as §2
CWR22R [24] = test: Antiproliferative activity against human 22Rv1 cells after 96 hrs by Cell-Titer glo reagent based luminescence assay; type: functional; conditions: for pIC50: 22Rv1, 96 h; summary of the method: as §3
[25] = Mean residence time (0 to t) in Sprague-Dawley rat at 10 mg/kg, po administered as single dose; type: ADME, organism-based; conditions: in vivo; summary of the method: as §2
[26] = Apparent volume of distribution in Sprague-Dawley rat at 2 mg/kg, iv; type: ADME, organism-based; conditions: in vivo, read-out: Vz; summary of the method: as §2
[27] = Clearance in Sprague-Dawley rat at 2 mg/kg, iv; type: ADME, organism-based; conditions: in vivo; summary of the method: as §2
[28] = molecular target: T1, Bromodomain-containing protein 4; test: Inhibition of BRD4 BD1 in human LNCAP cells assessed as decrease in KLK2 mRNA levels at 5 uM after 48 hrs by qRT-PCR method; type: cell-based; summary of the method: as §1
LNCaP = test: Antiproliferative activity against human LNCAP cells after 96 hrs by Cell-Titer glo reagent based luminescence assay; type: functional; summary of the method: as §3
[29] = AUC (0 to t) in Sprague-Dawley rat at 10 mg/kg, po administered as single dose; type: ADME, organism-based; conditions: in vivo; summary of the method: as §2

In the case of `Cc1ccc(S(=O)(=O)Nc2cnc3c(c2)OC(C)(C)C(=O)N3)cc1`, the pIC50 [1] was < 4.30 and the ΔTm [2] was 1.1 °C.
`COc1ccc(Br)cc1S(=O)(=O)Nc1cc2c(cc1N1CCCC1)NC(=O)C(C)(C)O2` gave a pIC50 [1] of 5.33 and a ΔTm [2] of 1.8 °C.
With `COc1cc2c(cc1NS(=O)(=O)c1cc(Br)ccc1OC)OC(C)(C)C(=O)N2` the inhibition [3] was “Active”, the bioavailability [4] was 61.5% and the inhibition [5] was “Active”. For the same compound, the Activity (LNCaP C4-2B [6]) was <10%, the Tmax (Rattus norvegicus [7]) was 1.67 h and the pIC50 (LNCaP C4-2B [8]) was 5.49. For the same compound, the Cmax (Rattus norvegicus [9]) was 0.926 µg/mL, the inhibition [10] was “Active” and the pIC50 [1] was 6.16. For the same compound, the ΔTm [2] was 6.6 °C, the AUC (Rattus norvegicus [11]) was 1.22382 µg·h/mL and the AUC (Rattus norvegicus [12]) was 3.76571 µg·h/mL. For the same compound, the Activity (CWR22R [13]) was “Dose-dependent effect”, the pKd [14] was 6.52 and the “thermal shift binding activity (active/inactive)” value [15] was “Active”. For the same compound, the pIC50 (DU-145) was 4.63, the Cmax (Rattus norvegicus [16]) was 1 µg/mL and the MRT last [17] was 1.17 h. The AUC(0-t) [18] was 1.2 µg·h/mL, the inhibition [19] was “Active” and the t1/2 (Rattus norvegicus [20]) was 1.96 h. For the same compound, the pIC50 (PC-3) was 4.76, the t1/2 (Rattus norvegicus [21]) was 1.65 h and the Activity (CWR22R [22]) was <10%. It also gave a Tmax (Rattus norvegicus [23]) of 4.98 min, a pIC50 (CWR22R [24]) of 5.47 and an MRT last [25] of 2.6 h. For the same compound, the Vd [26] was 4.01 L/kg, the clearance [27] was 1.64 L/h/kg and the inhibition [28] was “Active”. The pIC50 (LNCaP) was 5.36 and the AUC(0-t) [29] was 3.52 µg·h/mL.
`CC1(C)Oc2cc(NS(=O)(=O)c3ccc(F)cc3F)cnc2NC1=O` gave a pIC50 [1] of 4.40 and a ΔTm [2] of 2.3 °C.
For `COc1ccc(Br)cc1S(=O)(=O)Nc1cc2c(cc1N(C)C)NC(=O)C(C)(C)O2`, the pIC50 [1] was 5.32 and the ΔTm [2] was 3.6 °C.
In the case of `CCNC(=O)C[C@@H]1N=C(c2ccc(Cl)cc2)c2cc(OC)ccc2-n2c(C)nnc21`, the Activity (LNCaP C4-2B [8]) was “Active”, the Activity (CWR22R [24]) was “Active” and the Activity (LNCaP) was “Active”.
In the case of `CC1(C)Oc2cc(NS(=O)(=O)c3ccc(F)cc3Cl)ccc2NC1=O`, the pIC50 (LNCaP C4-2B [8]) was 5.15, the pIC50 [1] was 5.84 and the ΔTm [2] was 5.7 °C. For the same compound, the pIC50 (DU-145) was 4.26, the pIC50 (PC-3) was 4.57 and the pIC50 (CWR22R [24]) was 5.15. For the same compound, the pIC50 (LNCaP) was 5.11.
Compound `COc1ccc(Cl)cc1S(=O)(=O)Nc1ccc2c(c1)OC(C)(C)C(=O)N2` has a pIC50 [1] of 5.53 and a ΔTm [2] of 4.5 °C.
In the case of `COc1ccc(Br)cc1S(=O)(=O)Nc1cc2c(cc1N1CCOCC1)NC(=O)C(C)(C)O2`, the IC50 [1] was “Not Active” and the ΔTm [2] was 0 °C.
For `CC1(C)Oc2cc(NS(=O)(=O)c3cccs3)cnc2NC1=O`, the pIC50 [1] was 4.59 and the ΔTm [2] was 2.3 °C.
`CC1(C)Oc2cc(NS(=O)(=O)c3ccc(F)cc3F)ccc2NC1=O` showed a pIC50 [1] of 5.56 and a ΔTm [2] of 6.3 °C.
Work on `CCCCS(=O)(=O)Nc1ccc2c(c1)OC(C)(C)C(=O)N2` yielded a pIC50 [1] of 4.93 and a ΔTm [2] of 4.5 °C.
With `Cc1ccc(S(=O)(=O)Nc2ccc3c(c2)OC(C)(C)C(=O)N3)cc1` the pIC50 [1] was 5.33 and the ΔTm [2] was 2.9 °C.
